The source made the active and inactive calls. No cut-off for these calls is given here.
Assays:
[1] = molecular target: T1, Phospholipase A and acyltransferase 2 (Homo sapiens) (UniProt Q9NWW9); assay: Inhibition of full-length C-terminal FLAG-tagged human PLAAT2 expressed in human U2OS cells assessed as reduction in 2-AG level at 10 uM incubated for 4 hrs by LC-MS/MS analysis; assay type: cell-based
T1 sequence (whole entry): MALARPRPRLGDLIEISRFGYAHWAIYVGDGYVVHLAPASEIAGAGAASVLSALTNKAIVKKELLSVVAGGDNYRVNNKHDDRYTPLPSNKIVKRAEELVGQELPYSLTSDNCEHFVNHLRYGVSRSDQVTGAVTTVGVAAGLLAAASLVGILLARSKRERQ
Method in brief: (§1)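 U2OS cells transfected with PLAAT2, PLAAT5 or empty vector (PEI, 1:5 plasmid/PEI). At 24 h, switched to serum-free medium with 10 μM compound (0.1% DMSO) or DMSO for 4 h at 37 °C. Pellets extracted with MTBE against deuterated internal standards. NAEs, 2-AG and free fatty acids quantified by LC–MS/MS, normalized to live cell count. Four biological replicates; one-way ANOVA.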

[2] = molecular target: Cytosolic phospholipase A2 epsilon (Homo sapiens) (UniProt Q3MJ16); assay: Inhibition of full length human PLA2G4E assessed as enzyme remaining activity at 10 uM using FP-TAMRA as substrate preincubated for 30 mins followed by substrate addition and measured after 5 mins by SDS-PAGE based ABPP analysis relative to control
Method in brief: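 hPLA2G4E-overexpressing membrane lysate (1 μg/μL) preincubated with 10 μM inhibitor for 30 min at rt. FP-TAMRA 50 nM added for 5 min at rt. Resolved on 8% SDS-PAGE, fluorescence normalized to Coomassie. Reported as % remaining activity ± SD, n = 3.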

[3] = molecular target: T1, Phospholipase A and acyltransferase 2 (Homo sapiens); assay: Inhibition of full-length C-terminal FLAG-tagged human PLAAT2 expressed in human U2OS cells assessed as reduction in absolute N-docosahexaenoylethanolamine level at 10 uM incubated for 4 hrs by LC-MS/MS analysis; assay type: cell-based; method in brief: as §1
[4] = molecular target: T1, Phospholipase A and acyltransferase 2 (Homo sapiens); assay: Inhibition of full-length C-terminal FLAG-tagged human PLAAT2 expressed in human U2OS cells assessed as reduction in anandamide level at 10 uM incubated for 4 hrs by LC-MS/MS analysis relative to control; assay type: cell-based; method in brief: as §1
U2OS [5] = assay: Downregulation of N-oleoylethanolamine level in human U2OS cells at 10 uM after 4 hrs by LC-MS/MS analysis; assay type: functional, cell-based; method in brief: as §1
[6] = molecular target: Cytosolic phospholipase A2 delta (Homo sapiens) (UniProt Q86XP0); assay: Inhibition of human PLA2G4D expressed in HEK293T cell lysates at 10 uM preincubated for 30 mins followed by FP-TAMRA addition and measured after 20 mins by SDS-PAGE based competitive ABPP analysis; assay type: cell-free; conditions: HEK-293T
Method in brief: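 hPLA2G4B, C or D-overexpressing membrane lysate (1 μg/μL) preincubated with inhibitor for 30 min at rt. FP-TAMRA 500 nM added for 20 min at rt. In-gel fluorescence after SDS-PAGE, normalized to Coomassie.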

U2OS [7] = assay: Downregulation of N-palmitoylethanolamine level in human U2OS cells at 10 uM after 4 hrs by LC-MS/MS analysis; assay type: functional, cell-based; method in brief: as §1
[8] = molecular target: T2, Phospholipase A and acyltransferase 5 (Homo sapiens) (UniProt Q96KN8); assay: Inhibition of full-length C-terminal FLAG-tagged human PLAAT5 expressed in human U2OS cells assessed as reduction in absolute N-stearoylethanolamine level at 10 uM incubated for 4 hrs by LC-MS/MS analysis; assay type: cell-based; method in brief: as §1
T2 sequence (whole entry): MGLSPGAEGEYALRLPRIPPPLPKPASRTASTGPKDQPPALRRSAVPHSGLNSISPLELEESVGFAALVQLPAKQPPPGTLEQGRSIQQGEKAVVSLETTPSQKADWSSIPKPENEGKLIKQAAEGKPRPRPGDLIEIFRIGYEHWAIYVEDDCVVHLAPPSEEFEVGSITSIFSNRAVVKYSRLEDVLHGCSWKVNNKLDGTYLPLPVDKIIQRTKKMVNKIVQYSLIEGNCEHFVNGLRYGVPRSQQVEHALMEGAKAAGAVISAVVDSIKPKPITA

[9] = molecular target: T2, Phospholipase A and acyltransferase 5 (Homo sapiens); assay: Inhibition of full-length C-terminal FLAG-tagged human PLAAT5 expressed in human U2OS cells assessed as reduction in absolute N-palmitoleoylethanolamine level at 10 uM incubated for 4 hrs by LC-MS/MS analysis; assay type: cell-based; method in brief: as §1
[10] = molecular target: T3, Phospholipase A and acyltransferase 2 (Homo sapiens, UniProt Q9NWW9); assay: Inhibition of full-length C-terminal FLAG-tagged human PLAAT2 expressed in HEK293T cell lysate preincubated for 30 mins followed by MB064 addition and measured after 20 mins by SDS-PAGE based ABPP analysis; assay type: cell-free, HEK-293T
T3 sequence (Q9NWW9 whole entry): T1 sequence (whole entry)
Method in brief: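 Dose–response competitive ABPP on cytosol only, from HEK293T overexpressing FLAG-tagged PLAAT. Inhibitor 30 min rt, then MB064 20 min rt. PLAAT2 0.25 μg/μL with 250 nM probe; PLAAT3 0.5 μg/μL with 250 nM; PLAAT4 and PLAAT5 1 μg/μL with 500 nM. Fluorescence normalized to Coomassie. IC50 from curves, reported as pIC50 ± SEM, n = 3.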

U2OS [11] = assay: Downregulation of N-docosahexaenoylethanolamine level in human U2OS cells at 10 uM after 4 hrs by LC-MS/MS analysis; assay type: functional, cell-based; method in brief: as §1
[12] = molecular target: T1, Phospholipase A and acyltransferase 2 (Homo sapiens); assay: Inhibition of full-length C-terminal FLAG-tagged human PLAAT2 expressed in human U2OS cells assessed as reduction in absolute N-eicosapentaenoylethanolamine level at 10 uM incubated for 4 hrs by LC-MS/MS analysis; assay type: cell-based; method in brief: as §1
U2OS [13] = assay: Inhibition of serine hydrolase in human U2OS cell membrane fraction at 10 uM preincubated for 30 mins followed by FP-TAMRA addition and measured after 15 mins by SDS-PAGE based competitive ABPP analysis
Method in brief: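 U2OS membrane lysate (2.5 μg/μL) preincubated with inhibitor for 30 min at rt. FP-TAMRA 500 nM added for 15 min at rt. SDS-PAGE with in-gel fluorescence normalized to Coomassie.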

[14] = molecular target: N-acyl-phosphatidylethanolamine-hydrolyzing phospholipase D (Homo sapiens) (UniProt Q6IQ20); assay: Inhibition of full length human NAPE-PLD expressed in HEK293T cells assessed as enzyme remaining activity at 10 uM using PED6 as substrate preincubated for 30 mins followed by substrate addition and measured for 1 hr at 2 mins relative to control; assay type: cell-based; conditions: HEK-293T
U2OS [15] = assay: Inhibition of serine hydrolase in human U2OS cytosolic fraction at 10 uM preincubated for 30 mins followed by MB064 addition and measured after 15 mins by SDS-PAGE based competitive ABPP analysis
Method in brief: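 U2OS cytosol or membrane lysate at 2.5 μg/μL, pretreated with inhibitor or DMSO vehicle for 30 min at rt. Probe then added for 15 min at rt: MB064 at 2 μM or FP-TAMRA at 500 nM. Samples denatured in Laemmli buffer and resolved by SDS-PAGE. In-gel fluorescence scanned at Cy3/Cy5 settings and normalized to Coomassie staining.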

[16] = molecular target: Cannabinoid receptor 1 (Homo sapiens) (UniProt P21554); assay: Displacement of [3H]CP55940 from human CB1 receptor expressed in CHOK1 cell membranes at 10 uM by liquid scintillation spectrometry analysis; conditions: CHO-K1
Method in brief: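 [3H]CP55940 displacement at human CB1 or CB2 receptors, single test concentration 10 μM. Result expressed as % radioligand displacement ± SD (N = 2, n = 2).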

Sequence of Cytosolic phospholipase A2 delta (Homo sapiens) (Q86XP0 whole entry): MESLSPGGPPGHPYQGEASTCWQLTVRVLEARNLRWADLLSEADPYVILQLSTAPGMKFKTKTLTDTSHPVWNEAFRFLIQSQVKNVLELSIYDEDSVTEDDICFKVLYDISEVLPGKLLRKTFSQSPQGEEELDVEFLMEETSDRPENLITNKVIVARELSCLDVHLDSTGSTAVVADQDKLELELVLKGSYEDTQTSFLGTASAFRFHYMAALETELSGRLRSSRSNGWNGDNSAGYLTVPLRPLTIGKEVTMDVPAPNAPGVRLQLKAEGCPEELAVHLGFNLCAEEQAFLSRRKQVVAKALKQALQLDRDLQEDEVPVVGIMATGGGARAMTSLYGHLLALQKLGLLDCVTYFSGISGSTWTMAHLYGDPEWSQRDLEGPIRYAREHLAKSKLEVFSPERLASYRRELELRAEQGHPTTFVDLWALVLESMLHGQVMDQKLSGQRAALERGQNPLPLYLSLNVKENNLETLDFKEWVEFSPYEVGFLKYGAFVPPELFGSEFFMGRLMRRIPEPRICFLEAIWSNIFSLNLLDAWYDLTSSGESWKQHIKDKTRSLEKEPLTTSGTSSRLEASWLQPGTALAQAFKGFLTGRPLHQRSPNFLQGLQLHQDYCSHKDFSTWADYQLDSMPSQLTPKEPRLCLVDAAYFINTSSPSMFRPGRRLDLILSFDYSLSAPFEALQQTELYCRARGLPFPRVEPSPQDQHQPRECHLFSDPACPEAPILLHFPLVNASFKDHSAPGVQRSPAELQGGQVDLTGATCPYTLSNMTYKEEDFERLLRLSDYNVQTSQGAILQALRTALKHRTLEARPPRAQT
Sequence of N-acyl-phosphatidylethanolamine-hydrolyzing phospholipase D (Homo sapiens) (Q6IQ20 whole entry, looked up): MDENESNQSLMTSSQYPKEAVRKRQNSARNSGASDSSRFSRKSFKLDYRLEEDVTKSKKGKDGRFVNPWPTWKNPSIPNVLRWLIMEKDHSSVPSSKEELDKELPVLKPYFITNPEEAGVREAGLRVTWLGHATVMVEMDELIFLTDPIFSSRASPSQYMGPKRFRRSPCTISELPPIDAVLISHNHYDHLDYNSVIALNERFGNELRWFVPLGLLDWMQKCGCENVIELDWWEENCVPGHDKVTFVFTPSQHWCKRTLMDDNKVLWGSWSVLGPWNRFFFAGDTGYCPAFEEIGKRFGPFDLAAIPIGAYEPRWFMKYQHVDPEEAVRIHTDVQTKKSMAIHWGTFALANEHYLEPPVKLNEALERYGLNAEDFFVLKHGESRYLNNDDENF
Sequence of Cytosolic phospholipase A2 epsilon (Homo sapiens) (Q3MJ16 whole entry): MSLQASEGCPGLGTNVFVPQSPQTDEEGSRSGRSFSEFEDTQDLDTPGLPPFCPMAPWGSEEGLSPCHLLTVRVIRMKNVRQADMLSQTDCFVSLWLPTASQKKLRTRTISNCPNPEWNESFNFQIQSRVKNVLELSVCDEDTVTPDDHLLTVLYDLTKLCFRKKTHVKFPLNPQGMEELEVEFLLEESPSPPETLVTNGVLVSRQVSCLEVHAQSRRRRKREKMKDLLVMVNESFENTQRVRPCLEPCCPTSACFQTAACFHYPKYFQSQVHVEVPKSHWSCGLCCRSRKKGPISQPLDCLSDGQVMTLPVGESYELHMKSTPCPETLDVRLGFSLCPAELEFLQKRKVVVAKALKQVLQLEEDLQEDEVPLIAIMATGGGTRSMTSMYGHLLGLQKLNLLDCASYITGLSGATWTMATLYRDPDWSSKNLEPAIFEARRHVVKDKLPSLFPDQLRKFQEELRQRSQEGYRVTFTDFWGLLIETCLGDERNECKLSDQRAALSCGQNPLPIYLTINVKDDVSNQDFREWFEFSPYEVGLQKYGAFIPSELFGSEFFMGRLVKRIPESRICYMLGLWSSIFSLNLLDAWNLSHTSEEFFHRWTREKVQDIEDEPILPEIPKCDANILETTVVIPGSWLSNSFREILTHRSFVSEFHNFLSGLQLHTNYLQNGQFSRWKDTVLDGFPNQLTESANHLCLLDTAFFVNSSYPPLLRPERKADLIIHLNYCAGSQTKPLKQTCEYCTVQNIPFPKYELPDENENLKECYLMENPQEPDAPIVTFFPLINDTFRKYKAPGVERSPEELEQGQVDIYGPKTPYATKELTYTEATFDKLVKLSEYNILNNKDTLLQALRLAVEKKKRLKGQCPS
Sequence of Cannabinoid receptor 1 (Homo sapiens) (P21554 whole entry): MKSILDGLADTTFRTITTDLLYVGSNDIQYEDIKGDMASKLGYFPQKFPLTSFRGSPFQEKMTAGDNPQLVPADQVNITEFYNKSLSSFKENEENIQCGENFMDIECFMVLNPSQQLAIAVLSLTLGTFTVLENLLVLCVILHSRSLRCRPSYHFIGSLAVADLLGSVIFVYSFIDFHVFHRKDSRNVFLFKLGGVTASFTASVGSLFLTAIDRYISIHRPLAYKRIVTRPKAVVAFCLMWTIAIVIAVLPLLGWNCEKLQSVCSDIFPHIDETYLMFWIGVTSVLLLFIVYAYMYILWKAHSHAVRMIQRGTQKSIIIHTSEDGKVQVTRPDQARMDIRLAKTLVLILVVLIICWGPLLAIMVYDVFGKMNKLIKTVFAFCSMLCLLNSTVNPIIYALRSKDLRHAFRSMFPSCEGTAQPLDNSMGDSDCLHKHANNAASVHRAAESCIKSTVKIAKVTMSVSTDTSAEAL

With `O=C(CCCc1ccccc1)C(=O)NCCc1ccc(Oc2ccccc2)cc1` the inhibition [1] was “inactive”, the Activity [2] was 95% and the inhibition [3] was “Active”. For the same molecule, the fold change (FC) [4] was 2, the inhibition (U2OS [5]) was “inactive” and the inhibition [6] was “inactive”. For the same molecule, the inhibition (U2OS [7]) was “inactive”, the inhibition [8] was “Active” and the inhibition [9] was “Active”. The IC50 [10] was 50.1 nM, the inhibition (U2OS [11]) was “inactive” and the inhibition [12] was “Active”. The inhibition (U2OS [13]) was “inactive”, the Activity [14] was 92% and the inhibition (U2OS [15]) was “inactive”. For the same molecule, the Activity [16] was 49%.
